{"data": "Measured values collected from several papers", "note": "Each line is one published result; the experiments were not run side by side."}
{"Structure (SMILES)": "c1ccc(Oc2ccc(Nc3c4c(nc5ccccc35)CCC4)cc2)cc1", "tested on": "Leishmania infantum", "test": "parasite growth, MTT", "setting": "promastigote", "endpoint": "EC50", "result": "539 nM"}
{"Structure (SMILES)": "Cc1nc(Nc2ncc(C(=O)Nc3c(C)cccc3Cl)s2)cc(N2CC[C@H](O)C2)n1", "tested on": "DOHH-2", "test": "cell growth or viability, ATP luminescence", "setting": "10 µM, 72 h", "endpoint": "inhibition", "result": "86%"}
{"Structure (SMILES)": "O=C(Nc1ccccc1/N=c1\\cc(-c2ccc3c(c2)OCO3)oc2ccccc12)N1CCNCC1", "tested on": "HCT-116", "test": "cell growth or viability, CCK-8", "setting": "1 µM", "endpoint": "inhibition", "result": "15.1%"}
{"Structure (SMILES)": "C[C@@H]1O[C@@H](OC[C@H]2O[C@@H](Oc3c(-c4ccc(O)c(O)c4)oc4cc(O)cc(O)c4c3=O)[C@H](O)[C@@H](O)[C@@H]2O)[C@H](O)[C@H](O)[C@H]1O", "tested on": "Streptococcus mutans", "test": "microbial growth, disc diffusion", "setting": "500 µg/disc", "endpoint": "inhibition zone", "result": "14 mm"}
{"Structure (SMILES)": "COc1ccc2/c(=N/c3ccccc3NC(=O)CN)cc(-c3ccc4c(c3)OCCO4)oc2c1", "tested on": "HCT-116", "test": "cell growth or viability, CCK-8", "setting": "1 µM", "endpoint": "inhibition", "result": "11.4%"}
{"Structure (SMILES)": "O=C(O[C@@H]1O[C@@H]2COC(=O)c3cc(O)c(O)c(O)c3-c3c(cc(O)c(O)c3O)C(=O)O[C@H]([C@H]1O)[C@@H]2O)c1cc(O)c(O)c(O)c1", "tested on": "Streptococcus mutans", "test": "microbial growth, broth dilution", "setting": "24 h", "endpoint": "MIC", "result": "200 µg/mL"}
{"Structure (SMILES)": "CC[C@H]1OC(=O)[C@H](C)[C@@H](O[C@H]2C[C@@](C)(OC)[C@@H](O)[C@H](C)O2)[C@H](C)[C@@H](O[C@@H]2O[C@H](C)C[C@H](N(C)C)[C@H]2O)[C@](C)(O)C[C@@H](C)/C(=N\\OCOCCOC)[C@H](C)[C@@H](O)[C@]1(C)O", "tested on": "Streptococcus pyogenes", "test": "microbial growth", "setting": "clinical isolate", "endpoint": "MIC90", "result": "2 µg/mL"}
{"Structure (SMILES)": "NCC(=O)Nc1ccccc1/N=c1\\cc(-c2ccc3c(c2)OCO3)oc2ccccc12", "tested on": "HCT-116", "test": "cell growth or viability, CCK-8", "setting": "1 µM", "endpoint": "inhibition", "result": "4.94%"}
{"Structure (SMILES)": "Oc1cc(O)c2c(c1)O[C@H](c1cc(O)c(O)c(O)c1)[C@@H](O)C2", "tested on": "Streptococcus mutans", "test": "microbial killing, broth dilution", "endpoint": "MBC", "result": "400 µg/mL"}
{"Structure (SMILES)": "C[C@@H]1[C@H](O)[C@@H](C)/C=C/C=C/C=C/C=C/C=C/C=C/C=C/[C@H](O[C@@H]2O[C@H](C)[C@@H](O)[C@H](N)[C@@H]2O)C[C@@H]2O[C@](O)(C[C@@H](O)C[C@@H](O)[C@H](O)CC[C@@H](O)C[C@@H](O)CC(=O)O[C@H]1C)C[C@H](O)[C@H]2C(=O)O", "tested on": "Leishmania infantum", "test": "parasite growth, MTT", "setting": "promastigote", "endpoint": "IC50", "result": "1490 nM"}
{"Structure (SMILES)": "C=C[C@]1(C)C[C@@H](OC(=O)CS[C@@H]2C[C@H]3CC[C@@H](C2)N3C)[C@]2(C)[C@H](C)CC[C@]3(CCC(=O)[C@H]32)[C@@H](C)[C@@H]1O", "tested on": "Streptococcus pyogenes", "test": "microbial growth", "setting": "clinical isolate", "endpoint": "MIC90", "result": "0.0312 µg/mL"}
{"Structure (SMILES)": "NCCC(=O)Nc1ccc(/N=c2\\cc(-c3ccc4c(c3)OCO4)oc3ccccc23)cc1", "tested on": "HCT-116", "test": "cell growth or viability, CCK-8", "setting": "1 µM", "endpoint": "inhibition", "result": "12.2%"}
{"Structure (SMILES)": "O=c1oc2c(O)c(O)cc3c(=O)oc4c(O)c(O)cc1c4c23", "tested on": "Streptococcus mutans", "test": "microbial growth, broth dilution", "setting": "24 h", "endpoint": "MIC", "result": "100 µg/mL"}
{"Structure (SMILES)": "COc1ccc(NC(=O)Nc2ccc(-c3cn(Cc4ccc(Cl)cc4)nn3)cc2)cc1", "tested on": "PC-9", "test": "cell growth or viability, CCK-8", "setting": "50 µM, 72 h", "endpoint": "viability", "result": "87.3%"}
{"Structure (SMILES)": "Nc1nc2ccc(-c3c/c(=N\\c4ccccc4NC(=O)CCN4CCOCC4)c4ccccc4o3)cc2o1", "tested on": "HCT-116", "test": "cell growth or viability, CCK-8", "setting": "1 µM", "endpoint": "inhibition", "result": "-4.11%"}
{"Structure (SMILES)": "CCOc1ccc(Nc2c3c(nc4ccccc24)CCC3)cc1", "tested on": "Leishmania infantum", "test": "parasite growth, MTT", "setting": "promastigote", "endpoint": "EC50", "result": "645 nM"}
{"Structure (SMILES)": "O=C1OC[C@H]2OC(O)[C@H](O)[C@@H](O)[C@@H]2OC(=O)c2cc(O)c(O)c(O)c2-c2c(O)c(O)c3oc(=O)c4c(c(O)c(O)c5oc(=O)c2c3c54)-c2c1cc(O)c(O)c2O (mixture of isomers)", "tested on": "Streptococcus mutans", "test": "microbial killing, broth dilution", "endpoint": "MBC", "result": "400 µg/mL"}
{"Structure (SMILES)": "NCCCC(=O)Nc1ccccc1/N=c1\\cc(-c2ccc3c(c2)OCO3)oc2ccccc12", "tested on": "HCT-116", "test": "cell growth or viability, CCK-8", "setting": "1 µM", "endpoint": "inhibition", "result": "6.97%"}
{"Structure (SMILES)": "CC1(C)S[C@@H]2[C@H](NC(=O)[C@H](N)c3ccccc3)C(=O)N2[C@H]1C(=O)O", "tested on": "Streptococcus pyogenes", "test": "microbial growth", "setting": "clinical isolate", "endpoint": "MIC90", "result": "0.5 µg/mL"}
